# FN deposit inh: fibronectin deposition inhibition; AH1F fibroblasts, Alexa488-fibronectin deposition fluorescence, overnight; inhibition, % at 12.6 µM; 350,000 tested, 0.086% active; AID 743247;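 active = mean inhibition across replicates of 30% or more, regardless of how many single replicates reach that level; inconclusive = mean under 30% yet at least half of replicates reach 30%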;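 also: positive control wells lacked labelled fibronectin entirely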
#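 Schedule: 1 h cell adhesion before compound, then overnight fibronectin incubation; test system: AH1F fibroblast monolayer depositing Alexa488-labelled fibronectin into matrix; quantity: 10000 AH1F cells per well; probe or stimulus: fluorescent fibronectin at 24 nM final; signal: fluorescence, ex 485 nm, em 525 nm; evaluation: percent inhibition as loss of matrix-bound fibronectin fluorescence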
# FGF22 binding: shifts melting point of recombinant human FGF22; Q9HCT0; activity (Tm shift, normalised), % at 9.99 µM; 340,000 tested, 1.5% active; recombinant FGF22 thermal shift, SYPRO orange fluorescence; percent of sucrose octasulfate shift, DMSO zero;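 active = mean Tm shift, scaled 0 neutral to 100 positive control, at about 1.3% or above, every replicate too, limit read from the data; inconclusive = no clear call, values can overlap the other calls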
# Target sequence (Q9HCT0 whole entry, looked up): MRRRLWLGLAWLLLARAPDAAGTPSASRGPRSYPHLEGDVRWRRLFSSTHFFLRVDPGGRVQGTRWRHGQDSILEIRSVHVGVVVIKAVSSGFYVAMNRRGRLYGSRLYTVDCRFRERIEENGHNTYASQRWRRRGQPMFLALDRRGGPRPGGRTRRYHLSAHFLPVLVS
# SIRT5 inh: inhibitors of human sirtuin-5 desuccinylase. inhibition, % at 15 µM. Q9NXA8. Purified SirT5, succinyl-peptide AMC, trypsin-coupled fluorescence. 330,000 tested, 1.1% active; in the data active = inhibition above about 15%; inconclusive = no clear call, values can overlap the other calls
# Target sequence (Q9NXA8 whole entry, looked up): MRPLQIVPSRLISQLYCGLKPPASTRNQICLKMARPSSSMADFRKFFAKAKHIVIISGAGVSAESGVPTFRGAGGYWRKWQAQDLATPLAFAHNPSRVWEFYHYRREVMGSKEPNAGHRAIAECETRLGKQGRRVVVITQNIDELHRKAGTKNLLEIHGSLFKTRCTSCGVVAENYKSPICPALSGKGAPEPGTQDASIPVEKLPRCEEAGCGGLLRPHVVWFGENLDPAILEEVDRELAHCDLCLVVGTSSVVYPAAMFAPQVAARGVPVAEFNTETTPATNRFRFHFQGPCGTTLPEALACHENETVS
# DENV2 CPE rescue: protects cells from dengue virus 2 cytopathic effect; CPE inhibition, % at 9.99 µM; 350,000 tested, 1.7% active; DENV2-infected cells, cytopathic effect rescue, plate reader; in the data active = CPE inhibition above about 20%, passing the limit was not always enough; inconclusive = no clear call, values can overlap the other calls; tested in BHK-21 cells;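 also: 0% = median of neutral control wells and 100% = median of positive control wells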
# ARNT TACC3 PPI: disruptors of human ARNT/TACC3 interaction. Q9Y6A5. AlphaScreen His-ARNT PAS-B/GST-TACC3 binding, luminescence; TACC3 fragment carries E629A point mutation. inhibition, % at 9.99 µM. 390,000 tested, 0.66% active;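 active = mean inhibition of replicates at least 50% and at least half of replicates each reaching 50%; inconclusive = half or more replicates reach 50% but mean below 50%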;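 also: 0% = complete ARNT plus TACC3 wells and 100% = ARNT alone without TACC3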
# XiGFP reactiv: X-chromosome reactivation activator; activation, % at 7.58 µM; XiGFP mouse fibroblasts, % GFP-positive cells imaging, 3 d; cells co-treated with 5-aza-dC sensitizer; scaled so ellipticine positive control = 100%; 360,000 tested, 0.055% active;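 active = mean normalized replicate activation at least 10% and every replicate at or above 10%; inconclusive = only one of the two criteria met; inactive = mean below 10% and not all replicates reach 10%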;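 also: 0% = median of on-plate neutral control wells and 100% = ellipticine 6 µM median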
#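 Schedule: 3 d treatment, 15 min room-temperature fixation; system: 68-5-11 XiGFP fibroblast line; buffer or medium: DMEM plus 5-aza-dC sensitizer; control set: ellipticine 6 µM positive control; compound: one concentration, pinned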
# The depositor's hits bear a star; ? = inconclusive; / = no result given; ! = not active in a repeat. A selection: hits, their analogues and other compounds. The true share with any hit is near 3.8%.
SMILES,FN deposit inh,FGF22 binding,SIRT5 inh,DENV2 CPE rescue,ARNT TACC3 PPI,XiGFP reactiv
COc1ccccc1NC(=O)CN1CCOCC1,2.2,-0.2,-2.2,74.9*,1.2,0.2
CCNC(=O)C[C@H]1CC[C@H]2[C@@H](COC[C@H](O)CN2Cc2ccc(Cl)c(Cl)c2)O1,-7.0,-0.1,-2.7,108.8*,10.1,0.1
Cc1ccc(S(=O)(=O)Nc2ccc3c(c2)C(=O)N([C@H](C)CO)C[C@H](C)[C@@H](CN(C)S(=O)(=O)c2ccccc2)O3)cc1,/,0.2,0.0,38.7*,-1.9,-1.0
Cc1ccc(S(=O)(=O)N(C)CCCC(=O)NC(C)(C)CO)cc1,5.6,0.1,27.0*,1.5,/,0.0
O=C(C[C@@H]1CC[C@@H](NC(=O)C2CCC2)[C@@H](CO)O1)NC1CCC1,/,-0.4,-2.4,-7.1,0.2,0.3
CCOc1ccc(C(=O)Nc2cccc(C(C)=O)c2)cc1[N+](=O)[O-],1.1,42.8,-0.7,0.8,-5.4,0.4
COc1ccc(-c2cc(N)n(S(=O)(=O)c3ccc(C)cc3)n2)c(OC)c1,-11.4,0.2,-2.8,21.5*,-15.5,-0.1
CCCNC(=O)Nc1ccc2c(c1)C(=O)N(C)C[C@@H](OC)[C@H](C)CN(Cc1cncnc1)[C@H](C)CO2,11.2,0.1,-3.5,?,13.5,-0.1
COc1ccc(C)cc1Nc1n[n+](-c2ccccc2)c(-c2ccc(OC)c(OC)c2OC)s1,-0.6,0.1,/,92.3*,7.4,0.1
COc1ccc(NC(=O)N[C@H]2CC[C@@H](CCn3cc(C4(O)CCCC4)nn3)O[C@@H]2CO)cc1,2.2,0.4,-0.4,93.2*,-5.7,-0.1
COC(=O)C1=C(C)N(Cc2cccc(C(F)(F)F)c2)C(=NCC2CC2)NC1c1ccc(F)cc1 (configuration not stated),8.5,-0.1,-3.1,61.2*,/,0.5
Oc1c(Br)cc(Br)cc1C=NCc1ccc(F)cc1,7.0,43.4*,-3.9,/,-1.7,0.1
NS(=O)(=O)c1ccc(CCNC(=O)C2CCCN2C(=O)c2cccs2)cc1 (configuration not stated),1.8,-0.2,-2.3,94.7*,/,0.0
COc1ccc(NC(=O)Nc2ccc3c(c2)C(=O)N([C@@H](C)CO)C[C@@H](C)[C@@H](CN(C)Cc2ccc(C(=O)Nc4ccccc4N)cc2)O3)cc1,-1.2,-0.3,16.4*,-0.3,4.5,-0.9
C[C@H](CO)N1C[C@H](C)[C@@H](CN(C)Cc2ccncc2)Oc2ccc(NC(=O)NC3CCCCC3)cc2C1=O,-3.8,-0.3,-2.7,-0.1,-5.6,1.2
COc1ccc(CC(=O)OCC(=O)NCc2ccc(F)cc2)cc1,-5.2,-0.1,-0.8,-7.9,2.4,0.0
CNC[C@H]1Oc2ccc(NC(=O)Nc3ccc(F)cc3)cc2CC(=O)N([C@H](C)CO)C[C@@H]1C,-14.1,0.0,36.3*,-3.7,-1.9,-0.1
COC(C(=O)N/N=C(\C)c1ccc(C)cc1)c1ccccc1 (configuration not stated),0.0,0.0,-3.5,-0.4,-5.6,0.1
CC(C)c1cn(CC[C@H]2CC[C@H](NC(=O)C3CCOCC3)[C@H](CO)O2)nn1,/,/,-6.4,-3.2,/,-0.6
C[C@@H]1CN([C@H](C)CO)C(=O)c2cc(NC(=O)CCC(F)(F)F)ccc2O[C@H]1CN(C)Cc1ccc(Oc2ccccc2)cc1,-3.1,-0.2,26.5*,4.0,3.1,0.0
Cc1ccc(S(=O)(=O)c2nnn3c2nc(N2CCOCC2)c2ccccc23)cc1C,5.2,-0.3,0.0,25.0*,-0.9,0.1
COc1ccc(C#Cc2ccc3c(c2)O[C@@H](CN(C)C(=O)Nc2cccc(OC)c2)[C@H](C)CN([C@@H](C)CO)S3(=O)=O)cc1,12.4,-0.1,16.1*!,-1.7,3.6,0.0
O=C(CSc1nnnn1C1CC1)Nc1cc(S(=O)(=O)N2CCCC2)ccc1Cl,-2.8,42.9*,1.1,0.7,-15.4,0.0
COc1ccc(S(=O)(=O)/N=C2/NC(=O)/C(=C\c3ccco3)S2)cc1,-1.3,/,/,/,5.0,0.0
Oc1ccc(COCc2ccccc2)c2cccnc12,3.0,/,/,/,79.6*,/
SMILES,FN deposit inh,FGF22 binding,SIRT5 inh,DENV2 CPE rescue,ARNT TACC3 PPI,XiGFP reactiv
COc1cc2c(cc1OC)-c1cc(NCc3ccccn3)nc(=O)n1CC2,/,/,/,/,42.0,/
CCC(=O)N(C)C[C@@H]1Oc2ncc(C3=CCCC3)cc2C(=O)N([C@H](C)CO)C[C@H]1C,2.0,-0.1,-4.1,-8.3,-2.5,-1.4
CC(CCC(=O)Nc1nncs1)C(=O)O (configuration not stated),14.2,-0.2,1.5,-7.6,-2.0,-0.2
CCCN1C[C@@H](C)[C@H](OC)CN(C)C(=O)c2ccc(NC(=O)Nc3cccc(F)c3)cc2OC[C@@H]1C,-16.5,0.0,17.7*,-2.8,5.7,0.1
O=C(Nc1ccc(F)cc1)N[C@@H]1CC[C@@H](CCn2cc(-c3ccc(F)cc3)nn2)O[C@H]1CO,/,0.0,5.2,21.7*,-2.1,-0.4
C[C@H]1CN([C@@H](C)CO)C(=O)c2c(c3ccccc3n2C)-c2ccccc2CO[C@H]1CN(C)C(=O)c1ccncc1,-8.9,-0.5,-4.2,-1.9,4.0,0.5
CO[C@@H]1CN(C)C(=O)c2ccc(NC(=O)Nc3ccc(F)cc3)cc2OC[C@H](C)NC[C@@H]1C,6.9,-0.1,-0.5,36.4*,-2.9,-0.1
C[C@H]1CN([C@@H](C)CO)C(=O)c2c(c3ccccc3n2C)-c2ccccc2CO[C@@H]1CN(C)S(=O)(=O)c1ccccc1F,0.6,0.0,3.0,5.3,1.5,-0.4
CO[C@H]1CN(C)C(=O)c2cc(NC(=O)C3CC3)ccc2OC[C@H](C)N(C(=O)CN2CCOCC2)C[C@H]1C,-3.6,-0.1,-3.4,-0.6,-1.6,0.0
O=C(NC1CCCc2ccccc21)c1ccccc1 (configuration not stated),1.6,0.2,-0.9,3.4,-3.1,0.2
COC(=O)C1=C(C(=O)OC)[C@@H]2Nc3ccccc3[C@@]23C[C@@H](C(=O)OC)N(C(=O)c2cccs2)C3=N1,-6.6,0.0,/,67.6*,-0.7,0.0
